Experimental data as given in ChEMBL document CHEMBL1132454 (J Med Chem, 1999).

Columns and labels:
[1] = molecular target: T1, Sodium-dependent dopamine transporter (Rattus norvegicus, UniProt P23977); assay: (§1) Binding affinity Sprague-Dawley rats using [3H]WIN-35428 ligand
In short: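 Rat caudate-putamen membranes washed in ice-cold Krebs-HEPES pH 7.4, ~0.3% w/v (150–300 μg protein). Drug added 5 min before 1.5 nM [3H]WIN 35,428; 1 h on ice; filtration.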

[2] = molecular target: T2, Sodium-dependent serotonin transporter (Rattus norvegicus, UniProt P31652); assay: Binding affinity against Serotonin transporter in male Sprague-Dawley rats using [3H]paroxetine ligand; IA = inactive
In short: (§2)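 Frozen rat midbrain membranes in 50 mM Tris, 120 mM NaCl, 5 mM KCl pH 7.4; 1.5 mg wet tissue per tube with 0.2 nM [3H]paroxetine, 90 min at room temperature; nonspecific defined with 1 μM citalopram; filtration and scintillation counting.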

[3] = molecular target: T1, Sodium-dependent dopamine transporter; assay: Inhibition of Dopamine uptake in male Sprague-Dawley rats using [3H]DA ligand
[4] = molecular target: T3, Norepinephrine transporter (Rattus norvegicus, UniProt Q9WTR4); assay: The compound was tested for binding affinity nisoxatine ligand; IA = inactive
In short: (§3)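 Rat frontal cortex membranes (male Sprague–Dawley) in 50 mM Tris/120 mM NaCl/5 mM KCl pH 7.4; 8 mg wet tissue with 0.5 nM [3H]nisoxetine, 60 min at 0–4 °C; 1 μM desipramine for nonspecific; filtration, scintillation counting.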

[5] = (§4) Binding affinity of Sigma opioid receptor type 1 in Guinea pig brain membranes using [3H]pentazocine ligand; format: cell membranes, Membrane
In short: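 σ1 sites: guinea pig brain membranes minus cerebella (350–500 μg protein) with 3 nM [3H](+)-pentazocine in 50 mM Tris-HCl pH 8.0, 120 min at 25 °C; 10 μM haloperidol for nonspecific; filtration on polyethyleneimine-soaked filters. IC50 converted to Ki via Cheng–Prusoff.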

[6] = molecular target: Sigma intracellular receptor 2 (Rattus norvegicus, UniProt Q5U3Y7); assay: The compound was tested for binding affinity of Sigma opioid receptor type 2 in rat liver membranes using [3H]DTG ligand; format: cell membranes, Membrane
In short: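 σ2 sites: male Sprague–Dawley rat liver membranes (160 μg protein), 5 nM [3H]DTG plus 1 μM dextrallorphan masking σ1, 50 mM Tris-HCl pH 8.0, 120 min at 25 °C; 10 μM haloperidol nonspecific; filtration. IC50 converted to Ki by Cheng–Prusoff.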

[7] = molecular target: T2, Sodium-dependent serotonin transporter; assay: (§5) Binding affinity against Serotonin transporter in male Sprague-Dawley rats using [3H]paroxetine ligand; in short: as §2
[8] = molecular target: T3, Norepinephrine transporter; assay: (§6) The compound was tested for binding affinity nisoxatine ligand; in short: as §3
[9] = molecular target: T2, Sodium-dependent serotonin transporter; assay: as §5; remark: listed apart in the source
In short: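 Male Sprague-Dawley rat midbrain membranes in 50 mM Tris, 120 mM NaCl, 5 mM KCl, pH 7.4; 1.5 mg original wet tissue per tube. Incubation with 0.2 nM [3H]paroxetine for 90 min at room temperature. Nonspecific binding with 1 μM citalopram. Filtration and scintillation counting; Ki from at least three experiments in triplicate.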

[10] = molecular target: T3, Norepinephrine transporter; assay: as §6; remark: listed apart in the source
In short: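 Male Sprague-Dawley rat frontal cortex membranes in 50 mM Tris, 120 mM NaCl, 5 mM KCl, pH 7.4; 8 mg original wet tissue per tube. Incubation with 0.5 nM [3H]nisoxetine for 60 min at 0-4 °C. Nonspecific binding with 1 μM desipramine. Filtration and scintillation counting; Ki from at least three experiments in triplicate.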

[11] = molecular target: T1, Sodium-dependent dopamine transporter; assay: as §1; remark: listed apart in the source
In short: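 Rat caudate-putamen membranes washed in modified Krebs-HEPES buffer, pH 7.4; 150-300 μg protein per tube. Filtration read-out; Ki by nonlinear least-squares fit; at least three independent experiments.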

[12] = as §4; format: cell membranes, Membrane; remark: listed apart in the source
In short: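 Guinea pig brain membranes (minus cerebella), 350–500 μg protein, with 3 nM [3H](+)-pentazocine in 50 mM Tris-HCl pH 8.0 for 120 min at 25 °C. Nonspecific binding with 10 μM haloperidol. Filtration, then overnight extraction and counting. IC50 from curve fit, converted to Ki by Cheng-Prusoff.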

Sequence of Sigma intracellular receptor 2 (Q5U3Y7 whole entry, looked up): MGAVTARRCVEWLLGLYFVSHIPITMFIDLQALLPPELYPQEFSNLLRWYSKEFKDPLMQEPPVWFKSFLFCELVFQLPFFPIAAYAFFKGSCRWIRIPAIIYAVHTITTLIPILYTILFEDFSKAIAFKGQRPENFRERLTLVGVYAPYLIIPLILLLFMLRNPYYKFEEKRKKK
T1 sequence (P23977 whole entry): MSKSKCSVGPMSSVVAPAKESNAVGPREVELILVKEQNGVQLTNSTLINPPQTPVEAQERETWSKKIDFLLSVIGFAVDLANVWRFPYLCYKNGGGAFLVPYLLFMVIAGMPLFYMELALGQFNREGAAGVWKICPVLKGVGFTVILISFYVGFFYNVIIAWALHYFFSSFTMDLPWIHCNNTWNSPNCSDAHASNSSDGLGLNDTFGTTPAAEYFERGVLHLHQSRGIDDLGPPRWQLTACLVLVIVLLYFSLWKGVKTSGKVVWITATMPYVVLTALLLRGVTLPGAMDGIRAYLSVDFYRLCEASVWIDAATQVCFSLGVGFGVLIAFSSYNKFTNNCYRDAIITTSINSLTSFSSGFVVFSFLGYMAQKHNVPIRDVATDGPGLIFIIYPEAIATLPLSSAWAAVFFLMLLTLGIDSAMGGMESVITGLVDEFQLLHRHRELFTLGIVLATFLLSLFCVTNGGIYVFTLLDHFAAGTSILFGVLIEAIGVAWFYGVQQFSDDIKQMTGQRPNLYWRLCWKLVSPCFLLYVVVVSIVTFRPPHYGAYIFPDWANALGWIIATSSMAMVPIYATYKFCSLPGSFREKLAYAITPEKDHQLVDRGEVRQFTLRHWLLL
T2 sequence (P31652 whole entry): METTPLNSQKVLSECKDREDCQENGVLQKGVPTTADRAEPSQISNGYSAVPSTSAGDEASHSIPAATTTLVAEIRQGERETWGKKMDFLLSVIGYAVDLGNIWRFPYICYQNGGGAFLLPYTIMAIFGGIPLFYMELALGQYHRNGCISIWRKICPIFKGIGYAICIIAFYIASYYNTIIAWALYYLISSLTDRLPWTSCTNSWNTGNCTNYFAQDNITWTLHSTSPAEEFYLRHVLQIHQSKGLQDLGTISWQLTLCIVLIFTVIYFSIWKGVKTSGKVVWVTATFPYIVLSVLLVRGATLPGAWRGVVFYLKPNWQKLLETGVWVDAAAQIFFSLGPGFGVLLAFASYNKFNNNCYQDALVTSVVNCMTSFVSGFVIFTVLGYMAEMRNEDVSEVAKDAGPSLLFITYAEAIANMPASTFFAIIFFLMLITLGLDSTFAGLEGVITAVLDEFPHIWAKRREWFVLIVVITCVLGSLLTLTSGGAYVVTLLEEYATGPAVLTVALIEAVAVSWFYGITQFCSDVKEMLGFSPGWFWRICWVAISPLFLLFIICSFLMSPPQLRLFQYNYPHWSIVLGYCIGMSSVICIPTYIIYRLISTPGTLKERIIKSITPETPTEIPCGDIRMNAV
T3 sequence (Q9WTR4 whole entry): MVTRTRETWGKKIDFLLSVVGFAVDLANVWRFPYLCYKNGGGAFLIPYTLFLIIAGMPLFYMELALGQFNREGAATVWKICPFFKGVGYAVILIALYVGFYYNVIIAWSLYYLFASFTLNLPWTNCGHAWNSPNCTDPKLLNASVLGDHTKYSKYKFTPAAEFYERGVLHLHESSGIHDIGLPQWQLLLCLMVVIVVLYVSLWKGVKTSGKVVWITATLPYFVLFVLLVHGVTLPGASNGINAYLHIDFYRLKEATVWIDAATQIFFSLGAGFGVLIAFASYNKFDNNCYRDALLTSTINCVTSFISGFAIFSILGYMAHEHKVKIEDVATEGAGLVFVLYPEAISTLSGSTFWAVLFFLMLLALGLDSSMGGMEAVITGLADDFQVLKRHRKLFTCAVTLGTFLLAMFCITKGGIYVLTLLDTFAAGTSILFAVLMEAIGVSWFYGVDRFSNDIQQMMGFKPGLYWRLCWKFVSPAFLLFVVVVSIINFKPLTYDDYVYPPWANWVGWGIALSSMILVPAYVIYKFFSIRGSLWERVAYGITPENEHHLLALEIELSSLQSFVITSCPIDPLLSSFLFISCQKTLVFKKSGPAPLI

| Structure (SMILES) | Ki [1] | Ki [2] | IC50 [3] | Ki [4] | Ki [5] | Ki [6] | Ki [7] | Ki [8] | Ki [9] | Ki [10] | Ki [11] | Ki [12] |
| --- | --- | --- | --- | --- | --- | --- | --- | --- | --- | --- | --- | --- |
| Clc1ccccc1N1CCN(CCCn2c3ccccc3c3ccccc32)CC1 | 113000 nM | Not Active | 2770 nM | Not Active | – | – | – | – | – | – | – | – |
| C[C@H]1CN(CCCN(c2ccccc2)c2ccccc2)C[C@H](C)N1 | 813 nM | – | 1060 nM | – | 138 nM | 351 nM | 13100 nM | 6.81 µM | – | – | – | – |
| C[C@H]1CN(CCCn2c3ccc(Br)cc3c3cc(Br)ccc32)C[C@H](C)N1 | 3890 nM | – | – | – | 4420 nM | 675 nM | 1130 nM | 1.3 µM | – | – | – | – |
| C[C@H]1CN(CCCn2c3ccc([N+](=O)[O-])cc3c3cc([N+](=O)[O-])ccc32)C[C@H](C)N1 | – | – | 3670 nM | – | – | – | – | – | 1850 nM | 3.66 µM | 174 µM | – |
| C[C@H]1CN(CCCn2c3ccccc3c3cc(N)ccc32)C[C@H](C)N1 | 2400 nM | – | – | – | 5720 nM | 1660 nM | 2100 nM | 13.9 µM | – | – | – | – |
| C[C@@H]1CN(CCCn2c3ccc(Br)cc3c3cc(Br)cc(Br)c32)C[C@@H](C)N1 | – | – | – | – | – | – | – | – | 1610 nM | 8.54 µM | 30.3 µM | > 6 µM |
| c1ccc(N2CCN(CCCn3c4ccccc4c4ccccc43)CC2)cc1 | 4930 nM | Not Active | 1820 nM | – | – | – | – | 4.12 µM | – | – | – | – |

More lines, main results first:

| Ki [1] | Ki [2] | IC50 [3] | Ki [4] | Ki [5] | Ki [6] | Ki [7] | Ki [8] | Structure (SMILES) | Ki [9] | Ki [10] | Ki [11] | Ki [12] |
| --- | --- | --- | --- | --- | --- | --- | --- | --- | --- | --- | --- | --- |
| 436 nM | – | 472 nM | – | 552 nM | 230 nM | 373 nM | 9.37 µM | C[C@H]1CN(CCCn2c3ccccc3c3ccccc32)C[C@H](C)N1C | – | – | – | – |
| 263 nM | – | 639 nM | – | 104 nM | 145 nM | 44.5 nM | 2.49 µM | C[C@H]1CN(CCCn2c3ccccc3c3ccccc32)C[C@H](C)N1CCCc1ccccc1 | – | – | – | – |
| 61 nM | – | 36.6 nM | – | 97.2 nM | 183 nM | 219 nM | 3.64 µM | C[C@H]1CN(CCCN(c2ccccc2)c2ccccc2)C[C@H](C)N1CCCc1ccccc1 | – | – | – | – |
| 109 nM | – | 111 nM | – | 596 nM | 193 nM | 1170 nM | 4.58 µM | C[C@H]1CN(CCCn2c3ccccc3c3cc([N+](=O)[O-])ccc32)C[C@H](C)N1 | – | – | – | – |
| 224 nM | – | 140 nM | – | – | – | 825 nM | 2.16 µM | C[C@@H]1CN(CCCn2c3ccccc3c3ccccc32)C[C@H](C)N1 [RIMCAZOLE] | – | – | – | – |
